Tests used:
[1] = Half-life was determined; type: ADME, organism-based; details: rat, in vivo
Outline: (§1)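 Rat pharmacokinetics from plasma concentration–time data in two to three separate animals, by non-compartmental analysis. Oral bioavailability was taken from dose-normalized i.v. and p.o. AUC values.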

Rattus norvegicus = test: In vivo inhibitory activity against bone resorption of calcium response determined in thyroidparathyroidectomized rat model at 2.53 mg/kg/hr after 6 hr; type: functional
Outline: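 Thyroparathyroidectomized rats received compound by continuous i.v. infusion at 2.53 mg/kg/hr. Inhibition of the calcemic response was read after 6 hr.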

Integrin alpha-V/beta-5 = Integrin alpha-V/beta-5 (Homo sapiens, UniProt P06756+P18084); test: Binding affinity for integrin alpha V beta 5 receptor; type: protein-complex assay
Chain of Integrin alpha-V/beta-5 (P06756 31-889 limits assumed): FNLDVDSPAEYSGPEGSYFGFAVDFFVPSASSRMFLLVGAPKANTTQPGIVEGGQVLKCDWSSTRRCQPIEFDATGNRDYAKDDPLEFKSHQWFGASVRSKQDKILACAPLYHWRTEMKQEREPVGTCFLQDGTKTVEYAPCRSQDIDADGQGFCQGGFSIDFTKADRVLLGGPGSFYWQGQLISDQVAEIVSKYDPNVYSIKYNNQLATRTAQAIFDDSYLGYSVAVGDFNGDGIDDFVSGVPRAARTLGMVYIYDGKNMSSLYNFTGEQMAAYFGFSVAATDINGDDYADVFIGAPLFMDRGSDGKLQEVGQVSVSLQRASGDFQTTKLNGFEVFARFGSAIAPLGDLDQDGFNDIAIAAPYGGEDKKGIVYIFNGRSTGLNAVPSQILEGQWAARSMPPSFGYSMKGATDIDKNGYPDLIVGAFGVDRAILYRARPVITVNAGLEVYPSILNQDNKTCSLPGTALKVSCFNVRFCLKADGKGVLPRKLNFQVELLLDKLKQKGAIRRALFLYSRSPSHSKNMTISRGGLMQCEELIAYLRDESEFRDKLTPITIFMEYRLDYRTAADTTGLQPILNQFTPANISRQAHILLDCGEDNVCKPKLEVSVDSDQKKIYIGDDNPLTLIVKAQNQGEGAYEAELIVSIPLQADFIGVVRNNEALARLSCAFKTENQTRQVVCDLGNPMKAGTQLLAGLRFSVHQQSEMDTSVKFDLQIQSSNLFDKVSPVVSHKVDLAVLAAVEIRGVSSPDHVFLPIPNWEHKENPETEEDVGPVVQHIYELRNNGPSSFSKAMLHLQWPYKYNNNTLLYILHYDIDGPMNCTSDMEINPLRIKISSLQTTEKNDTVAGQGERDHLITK
Chain of Integrin alpha-V/beta-5 (P06756 891-1048 limits assumed): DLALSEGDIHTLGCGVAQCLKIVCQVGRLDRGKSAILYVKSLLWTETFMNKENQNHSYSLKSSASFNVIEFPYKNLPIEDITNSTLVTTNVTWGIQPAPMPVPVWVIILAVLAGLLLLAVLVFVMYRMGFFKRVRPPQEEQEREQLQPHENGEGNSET
Chain of Integrin alpha-V/beta-5 (P18084 24-799 limits assumed): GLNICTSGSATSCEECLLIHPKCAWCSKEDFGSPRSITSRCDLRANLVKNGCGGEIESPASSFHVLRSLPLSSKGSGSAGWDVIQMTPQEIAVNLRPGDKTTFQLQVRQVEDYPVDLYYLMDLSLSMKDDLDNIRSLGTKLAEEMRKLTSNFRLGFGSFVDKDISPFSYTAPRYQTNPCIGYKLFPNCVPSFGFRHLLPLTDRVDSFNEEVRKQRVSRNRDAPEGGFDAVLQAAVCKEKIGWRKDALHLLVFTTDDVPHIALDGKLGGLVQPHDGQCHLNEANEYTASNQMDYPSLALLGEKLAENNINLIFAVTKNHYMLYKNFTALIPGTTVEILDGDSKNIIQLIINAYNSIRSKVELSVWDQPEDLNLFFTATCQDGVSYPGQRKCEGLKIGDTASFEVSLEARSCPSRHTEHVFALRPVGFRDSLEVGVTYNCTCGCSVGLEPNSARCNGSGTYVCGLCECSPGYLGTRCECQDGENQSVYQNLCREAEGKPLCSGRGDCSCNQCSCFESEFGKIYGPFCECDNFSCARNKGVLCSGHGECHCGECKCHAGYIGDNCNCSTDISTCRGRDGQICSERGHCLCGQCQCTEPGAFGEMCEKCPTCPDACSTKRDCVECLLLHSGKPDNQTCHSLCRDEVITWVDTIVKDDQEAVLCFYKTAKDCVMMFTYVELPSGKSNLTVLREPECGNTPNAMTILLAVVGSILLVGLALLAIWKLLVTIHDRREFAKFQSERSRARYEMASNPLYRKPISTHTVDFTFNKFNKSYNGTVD

[2] = molecular target: Integrin alpha-5/beta-1 (Homo sapiens); test: Binding affinity for alpha 5 beta 1 receptor
[3] = Oral bioavailability in rat; type: ADME, organism-based; details: in vivo; outline: as §1
Homo sapiens [4] = species: Homo sapiens; test: In vitro inhibitory activity against human platelet aggregation; type: functional
Outline: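 Inhibition of ADP-induced aggregation in human platelet-rich plasma.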

[5] = Plasma clearance of the compound; type: ADME, organism-based; details: rat; outline: as §1
Homo sapiens [6] = species: Homo sapiens; test: In vitro inhibitory activity determined by human osteoclast resorption assay; type: functional
Integrin alpha-V/beta-3 [7] = molecular target: T1, Integrin alpha-V/beta-3 (Homo sapiens, UniProt P05106+P06756); test: Inhibition of HEK 293 cell adhesion to vitronectin by alpha V beta 3; type: cell-based, HEK293
T1 sequence (P05106 27-788 limits assumed): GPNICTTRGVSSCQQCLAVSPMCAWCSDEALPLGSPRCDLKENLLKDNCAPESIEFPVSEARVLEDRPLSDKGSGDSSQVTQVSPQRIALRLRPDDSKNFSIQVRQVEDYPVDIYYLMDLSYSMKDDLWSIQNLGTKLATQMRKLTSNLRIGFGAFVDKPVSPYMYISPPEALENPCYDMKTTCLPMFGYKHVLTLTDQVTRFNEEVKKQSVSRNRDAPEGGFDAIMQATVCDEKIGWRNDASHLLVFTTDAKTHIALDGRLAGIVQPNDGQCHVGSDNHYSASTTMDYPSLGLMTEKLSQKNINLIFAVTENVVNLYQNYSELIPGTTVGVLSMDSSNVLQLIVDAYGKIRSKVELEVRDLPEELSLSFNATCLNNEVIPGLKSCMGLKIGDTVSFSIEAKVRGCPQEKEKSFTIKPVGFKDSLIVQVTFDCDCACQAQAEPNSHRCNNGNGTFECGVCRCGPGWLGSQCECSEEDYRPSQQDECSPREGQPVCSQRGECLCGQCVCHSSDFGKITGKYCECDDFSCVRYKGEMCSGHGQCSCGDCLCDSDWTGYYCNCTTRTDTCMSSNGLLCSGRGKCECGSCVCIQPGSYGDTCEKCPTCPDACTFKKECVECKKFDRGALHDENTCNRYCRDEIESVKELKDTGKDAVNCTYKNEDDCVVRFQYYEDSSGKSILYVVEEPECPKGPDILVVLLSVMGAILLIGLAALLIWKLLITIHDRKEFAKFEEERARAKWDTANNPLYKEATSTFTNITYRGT
T1 sequence (P06756 31-889 limits assumed): as the sequence (P06756 31-889 limits assumed) above
T1 sequence (P06756 891-1048 limits assumed): as the sequence (P06756 891-1048 limits assumed) above
Outline: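 Cell-based αvβ3 affinity. HEK 293 cells transfected with human αvβ3 were tested for inhibition of adhesion of purified human vitronectin. IC50 is the mean of two experiments run in triplicate with an internal standard.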

[8] = molecular target: Integrin alpha-IIb/beta-3 (Homo sapiens, UniProt P05106+P08514); test: Binding affinity for alpha IIb beta3 integrin; type: protein-complex assay
Chain of Integrin alpha-IIb/beta-3 (P05106 27-788 limits assumed): as the sequence (P05106 27-788 limits assumed) above
Chain of Integrin alpha-IIb/beta-3 (P08514 32-887 limits assumed): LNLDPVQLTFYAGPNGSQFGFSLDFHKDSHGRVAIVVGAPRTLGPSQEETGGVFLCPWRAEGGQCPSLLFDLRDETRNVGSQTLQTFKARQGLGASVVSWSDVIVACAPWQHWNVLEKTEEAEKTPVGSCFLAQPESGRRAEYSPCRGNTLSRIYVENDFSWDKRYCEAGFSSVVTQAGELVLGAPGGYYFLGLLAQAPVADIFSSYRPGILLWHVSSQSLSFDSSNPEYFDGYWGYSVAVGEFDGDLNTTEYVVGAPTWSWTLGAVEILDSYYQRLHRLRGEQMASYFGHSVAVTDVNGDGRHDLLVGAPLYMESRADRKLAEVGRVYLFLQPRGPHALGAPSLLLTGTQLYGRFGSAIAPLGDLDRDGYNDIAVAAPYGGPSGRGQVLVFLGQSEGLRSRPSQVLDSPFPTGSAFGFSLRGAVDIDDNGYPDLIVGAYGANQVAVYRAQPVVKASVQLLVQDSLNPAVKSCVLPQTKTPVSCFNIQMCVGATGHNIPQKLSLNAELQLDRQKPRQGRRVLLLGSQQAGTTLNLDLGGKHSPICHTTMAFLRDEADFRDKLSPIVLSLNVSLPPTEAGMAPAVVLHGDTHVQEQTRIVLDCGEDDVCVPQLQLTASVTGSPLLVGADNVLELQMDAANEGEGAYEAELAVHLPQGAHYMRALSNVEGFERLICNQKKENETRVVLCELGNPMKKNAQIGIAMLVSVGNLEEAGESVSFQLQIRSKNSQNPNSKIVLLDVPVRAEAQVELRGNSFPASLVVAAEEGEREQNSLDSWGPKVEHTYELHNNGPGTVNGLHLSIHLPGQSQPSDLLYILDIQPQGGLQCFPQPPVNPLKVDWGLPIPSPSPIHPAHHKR
Chain of Integrin alpha-IIb/beta-3 (P08514 891-1039 limits assumed): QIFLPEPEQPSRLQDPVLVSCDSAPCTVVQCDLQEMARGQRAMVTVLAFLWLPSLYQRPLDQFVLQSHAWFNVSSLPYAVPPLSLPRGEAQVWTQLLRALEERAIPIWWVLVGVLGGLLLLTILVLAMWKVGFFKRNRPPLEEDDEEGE
Outline: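 Competitive binding to human αIIbβ3, with 3H-SK&F 107260 as the displaced ligand. Ki is the mean of two to three separate experiments.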

Integrin alpha-V/beta-3 [9] = molecular target: T1, Integrin alpha-V/beta-3; test: Binding affinity for non-peptide Vitronectin receptor (alpha V beta 3); type: protein-complex assay
Outline: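 Competitive binding to human αvβ3, with 3H-SK&F 107260 as the displaced radioligand. Ki is the mean of two to three separate experiments.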

| Compound | half-life [1] [h] | inhibition in vivo at 2.53 mg/kg/hr (Rattus norvegicus) [%] | Ki (Integrin alpha-V/beta-5) [nM] | Ki [2] [nM] | bioavailability [3] [%] | IC50 (Homo sapiens [4]) [nM] | clearance [5] [mL/min/kg] | IC50 (Homo sapiens [6]) [nM] | IC50 (Integrin alpha-V/beta-3 [7]) [nM] | Ki [8] [nM] | Ki (Integrin alpha-V/beta-3 [9]) [nM] |
| --- | --- | --- | --- | --- | --- | --- | --- | --- | --- | --- | --- |
| O=C(O)C[C@@H]1Cc2ccc(OCCCNc3ccccn3)cc2Cc2ccccc21 | 3.02 | 85 | 1.3 | 18000 | 100 | > 200000 | 3 | 48 | 60 | 9000 | 4 |
| CN(Cc1nc2ccccc2[nH]1)C(=O)c1ccc2c(c1)Cc1ccccc1C(CC(=O)O)C2 (stereo not given) | – | – | – | – | – | – | – | – | 1800 | > 50000 | 23 |
| O=C(O)CC1Cc2ccc(OCCCNc3ccccn3)cc2Cc2ccccc21 (stereo not given) | – | – | – | – | – | – | – | – | 65 | 30000 | 8 |
| CN(Cc1nc2ccccc2[nH]1)C(=O)c1ccc2c(c1)CN(C)C(=O)[C@H](CC(=O)O)N2 | 0.15 | – | – | – | 3 | – | – | – | – | – | – |
| O=C(O)C[C@H]1Cc2ccc(OCCCNc3ccccn3)cc2Cc2ccccc21 | – | – | – | – | – | – | – | – | – | – | 550 |

Source: ChEMBL document CHEMBL1131769, “Orally bioavailable nonpeptide vitronectin receptor antagonists with efficacy in an osteoporosis model” (Bioorg Med Chem Lett, 1999)
